SUMO HTRF inh – inhibitors of human SUMOylation (UBC9). P63279. HTRF SUMOylation assay, SAE1/SAE2 + UBC9, in vitro. inhibition, % at 35 µM. actives 0.36% (n = 290,000); in the data active means inhibition above about 50%, passing the limit was not always enough
Target sequence (P63279 whole entry, looked up): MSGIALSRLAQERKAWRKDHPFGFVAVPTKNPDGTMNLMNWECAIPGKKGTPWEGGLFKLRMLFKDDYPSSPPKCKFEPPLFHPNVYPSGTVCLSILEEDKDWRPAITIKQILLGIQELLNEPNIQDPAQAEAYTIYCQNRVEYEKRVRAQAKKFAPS
IMP-1 inh – inhibitors of Pseudomonas aeruginosa IMP-1 metallo-beta-lactamase. purified IMP-1, nitrocefin hydrolysis, epi-absorbance fluorescence. inhibition, % at 5.6 µM. actives 0.45% (n = 290,000). AID 1556;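 active means inhibition above the mean plus 3 SD of all compounds in the same screening run, cut at about 4.5% in these data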;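 further: 0% = IMP-1 with DMSO and 100% = DMSO wells lacking enzyme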
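System: Purified IMP-1 | Read-out basis: Percent enzyme inhibition | Controls: IMP-1 with DMSO as 0%, enzyme-free DMSO as 100% | Replicates: One well per compound | Doses: 5.6 µM nominal single concentration | Detection: Epi-absorbance fluorescence, 480 nm excitation, 530 nm emission | Incubation: 25 °C, 15 min preincubation, 25 min reaction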
HCV NS3 hel inh – inhibitors of Hepatitis C virus NS3 helicase; inhibition, % at 10.9 µM; NS3 helicase DNA unwinding, Cy5 molecular beacon fluorescence; actives 0.56% (n = 290,000);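 active means inhibition above the mean of all tested compounds plus 3 SD, set per campaign, cut at about 35% in these data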;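 further: 0% = DMSO wells and 100% = thioflavine S control wells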
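System: NS3 helicase fragment of HCV / Schedule: 1 h at 25 °C / Control set: DMSO alone as 0% and 110 µM thioflavine S as 100% / Reagent: Cy5/quencher beacon DNA duplex and ATP to start / Technique: Cy5 fluorescence / Replication: singlicate / Evaluation: % inhibition of end-to-start signal ratio versus controls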
DNA FID counter – counter-screen for HCV NS3 helicase inhibitors: DNA intercalator displacement; inhibition, % at 7.9 µM; actives 0.17% (n = 290,000); DNA fluorescent intercalator displacement, fluorescence; in the data active means inhibition above about 37%;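 further: 0% = vehicle and 100% = reference compound; higher means more ethidium bromide displaced from hairpin DNA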
VIM-2 inhibitor – inhibitors of Pseudomonas aeruginosa VIM-2 metallo-beta-lactamase. purified VIM-2, nitrocefin hydrolysis, epi-absorbance fluorescence. inhibition, % at 5.6 µM. actives 0.89% (n = 290,000);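 active means inhibition above the mean of all tested compounds plus 3 SD, cutoff set per screening run, cut at about 7.5% in these data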;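 further: red hydrolysis product quenches plate fluorescence so inhibitors raise well fluorescence; 0% = enzyme with DMSO and 100% = DMSO without enzyme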
Starred values were filed as active, the others as inactive; x = not tested or not shown. Most compounds without a hit are left out; they make up all but 2.1% or so of the library.

SMILES	SUMO HTRF inh	IMP-1 inh	HCV NS3 hel inh	DNA FID counter	VIM-2 inhibitor
CC(=O)N1CCc2cc(Br)cc(S(=O)(=O)NCCCN(C)Cc3ccccc3)c21	20	0	-5	17	1
Cc1n[nH]c(=S)n(NC(=O)/C=C/C(=O)Nn2c(=S)[nH]nc(C)c2=O)c1=O	99*	1	2	1	-2
CCCCn1c(N)c(N(CC(C)C)C(=O)COC(=O)Cc2c(C)nc3ccccc3c2C)c(=O)[nH]c1=O	15	-4	6	-13	-2
Cc1ccc(CN2C(=O)c3ccccc3Sc3ccc(C(=O)NCCCN4CCOCC4)cc32)cc1	x	0	-76	37*	0
CCCNc1c(NC(=O)c2cccs2)c(=O)oc2ccccc12	-2	0	6	1	0
COC(=O)c1cc(CNC(=O)c2ccc(N3CCCC3)c([N+](=O)[O-])c2)ccc1OC	12	-4	-2	-22	-1
CCCNCC(O)Cn1c2ccccc2n2c(=O)cc(C)c(C#N)c12 (stereo not given)	-1	0	-7	16	8.5*
C#CCOCCOCCOCCNc1nc(N2CCN(C(=O)[C@H]([C@@H](C)CC)n3cc([C@@H](N)CO)nn3)CC2)nc(N2CCN(C(=O)[C@H](CCCCN)n3cc([C@@H](N)CC(C)C)nn3)CC2)n1	12	-2	-63	43*	-1
CCOCCCNC(=O)c1cn(C)c(=O)c2cc(OC)c(OC)cc12	0	4.7*	0	-4	-1
Cc1cc(N2CCOCC2)nc2ccc(NC(=S)NCCN(C)C)cc12	-3	1	11	52*	3
Cc1ccc2c(c1C)NC(C)CC2C (stereo not given)	-6	5.0*	18	2	2
COc1ccc(/C=C/C(=O)N2CCN(C)CC2)cc1S(=O)(=O)N1CCCCC1	10	-2	4	-4	-2
COc1ccc(CCN2C(=O)CC(C(C)c3ccccc3)C2=O)cc1OC (stereo not given)	-3	24*	-11	-22	-1
Cc1cccc(C)c1-n1cccc1/C=C1/C(=N)N2C(=NC1=O)SN=C2S(C)(=O)=O	18	-2	-4	-24	-2
CCc1ccc(/C=N/n2c(C)cc(C)c(C#N)c2=O)cc1	-11	-1	0	-1	-2
CCN1CCN(Cc2ccc(NC(=O)c3cc(NC(=O)c4cc(C)on4)cc(OC)c3)cc2C(F)(F)F)CC1	-13	0	-90	42*	1
CC(C)c1cc(NCC2CCCO2)n2c(nc3ccccc32)c1C#N (stereo not given)	21	-2	-1	-21	9.9*
CCc1ccc(NS(=O)(=O)c2c(C(=O)N3CCCCCC3)c(C)n(C)c2C)cc1	11	2	6	-49	1
CCCCCCN(C(=O)CCCCCN1C(=O)NC(c2ccc(-c3ccccc3)cc2)C(C(=O)OCc2ccccc2)=C1C)C(C(=O)NCCCC)c1ccc(O)c(C(=O)OC)c1 (stereo not given)	1	x	x	x	x
CC1CCN(Cc2c(C(=O)O)nnn2-c2nonc2N)CC1	4	-1	-4	0	-4
COc1ccc(Cn2c(=N)c(C(=O)NCC3CCCO3)cc3c(=O)n4ccccc4nc32)cc1 (stereo not given)	8	-3	-9	3	9.2*
O=C(c1ccc(Oc2cc(Cl)cc(Cl)c2)o1)N1CCCCC1	10	-2	-8	-15	-1
Cn1c2ccccc2c(=O)c2cc(C#Cc3ccc(N)cc3)ccc21	17	-3	31	-9	2
C#CCOCCOCCOCCNc1nc(N2CCN(C(=O)[C@H](CCC(=O)O)n3cc(C(N)Cc4ccc(O)cc4)nn3)CC2)nc(N2CCN(C(=O)[C@H](CCCCN)n3cc(C(N)[C@H](C)CC)nn3)CC2)n1 (stereo not given in full)	-5	x	x	x	x
CC1=NN(c2ccc(S(=O)(=O)O)cc2C)C(=O)C1	84*	0	2	3	4
SMILES	SUMO HTRF inh	IMP-1 inh	HCV NS3 hel inh	DNA FID counter	VIM-2 inhibitor
CCCCN(C)CCNC(=O)c1nn(-c2ccc(OC)cc2)c(=O)c2c1c1ccccc1n2C	-5	-2	-46	26	8.3*
NC(=S)Nc1cccc2cnccc12	10	2	-6	1	-5
COc1ccccc1NC(=O)N1CCCC1C(=O)NCc1ccccc1Cl (stereo not given)	-12	-2	0	-11	-2
NC(N)=NS(=O)(=O)c1ccc(NC(=S)NC(=O)c2ccccc2)cc1	-2	0	13	-21	-1
CC(=O)c1ccc(NC(=O)Nc2cccnc2)cc1	58*	-2	0	-9	-3
O=C(NNc1c(Cl)cc(Cl)cc1Cl)C1CCC1	-2	-2	7	-5	-3
Cc1nn(S(=O)(=O)c2ccccc2)c(C)c1S(=O)(=O)N1CCOCC1	14	-3	-5	1	-3
CCCc1c(C)c(C#N)c2nc3ccccc3n2c1NCCCN1CCOCC1	16	2	0	-3	1
CN1CCC(=NNC(=O)C(=O)Nc2ccccc2F)CC1	-13	-4	5	-5	-4
Cc1cn(-c2cc(NC(=O)c3ccc(C)c(NC(=O)c4cccc(-c5cn[nH]c(=O)c5)c4)c3)cc(C(F)(F)F)c2)cn1	-13	20*	-41	-17	2
COc1ccc2[nH]c(=O)c3c(c2c1)OC(C)(C)C=C3	3	39*	-4	-1	-2
